Assay outcomes deposited in PubChem by Johns Hopkins Ion Channel Center.
RGS4 pot = potentiators or activators of RGS4. HEK293 M3R/inducible RGS4, carbachol calcium flux Fluo4; active compounds read low. hit rate 0.92% among 310,000. B-score at 10 µM;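 active = B-score of the integrated calcium signal more than 4 SD below the library mean, with starting fluorescence not abnormally high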;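 also: negative B-score means reduced calcium response which marks RGS4 activation or potentiation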
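Material: M3R-expressing HEK293 line, RGS4 induced by doxycycline | Schedule: Overnight RGS4 induction, 30 min dye load 37 °C, 20 min compound RT | Measured by: Fluo4 fluorescence kinetic imaging of calcium | Read-out: Integrated calcium ratio converted to B score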
MrgX1 antag = antagonists of human MrgX1 receptor. hit rate 1.3% among 310,000. AID 588676. MRGX1-HEK293 calcium flux, Fluo-4, BAM8-22 antagonism; active compounds read low. Q96LB2. B-score at 10 µM;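 active = calcium-response B-score plate-corrected more than 3 library SD below zero, starting fluorescence within 5 deviations, no agonist response on first addition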;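 also: peak minus trough fluorescence over baseline after final BAM8-22 challenge near maximal dose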
Target sequence (Q96LB2 whole entry, looked up): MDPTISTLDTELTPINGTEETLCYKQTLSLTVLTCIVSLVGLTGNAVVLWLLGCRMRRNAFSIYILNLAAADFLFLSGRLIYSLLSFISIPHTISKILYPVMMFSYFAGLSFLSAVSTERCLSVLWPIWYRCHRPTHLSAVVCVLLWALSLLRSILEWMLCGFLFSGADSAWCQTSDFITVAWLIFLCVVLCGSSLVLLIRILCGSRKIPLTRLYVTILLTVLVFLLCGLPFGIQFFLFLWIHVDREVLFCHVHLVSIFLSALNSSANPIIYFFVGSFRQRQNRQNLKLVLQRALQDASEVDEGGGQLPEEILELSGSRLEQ
MrgX1 ag = human MrgX1 receptor agonism, primary screen; B-score at 10 µM; MrgX1-HEK293 cells, Fluo-4 calcium fluorescence, agonist mode; active compounds read high; hit rate 0.44% among 310,000; Q96LB2;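 active = calcium response B-score plate-corrected fluorescence ratio at least 3 library SD, with starting fluorescence B-score inside 5 SD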
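Material – MrgX1-expressing HEK293 cells · Input – 15,000 cells seeded per well · Dosing – compound as first of three additions · Times – overnight seeding, then 1 h dark dye loading · Measured by – kinetic Fluo-4 NW fluorescence of intracellular calcium · Read-out – B-scored fluorescence response ratio · Benchmarks – positive and negative control wells on each plate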
MrgX1 PAM = human MrgX1 positive allosteric modulation, primary screen; MrgX1-HEK293, Fluo-4 calcium flux, FDSS; active compounds read high; B-score at 10 µM; hit rate 0.63% among 310,000;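 active = plate-corrected calcium response at least 3 library SD above typical, normal starting fluorescence, not activating the receptor alone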;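 also: compound read alongside a low EC10 to EC30 dose of BAM8-22 agonist; peak minus trough fluorescence over baseline measured at the second addition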
RGS4 block = human RGS4 inhibition; P49798; HEK293 M3R/RGS4 inducible, Fluo-4 calcium flux; active compounds read high; triggered by carbachol at its EC20; B-score at 10 µM; hit rate 0.45% among 310,000;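 active = B-score, a plate-corrected calcium signal, over three deviations above library mean, with baseline fluorescence within five deviations of library mean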;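 also: RGS4 expression induced by doxycycline in cells with stable M3 receptor; B-score is computed from the integrated fluorescence ratio over baseline after carbachol; higher B-score means a larger calcium signal and so more RGS4 inhibition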
Target sequence (P49798 whole entry, looked up): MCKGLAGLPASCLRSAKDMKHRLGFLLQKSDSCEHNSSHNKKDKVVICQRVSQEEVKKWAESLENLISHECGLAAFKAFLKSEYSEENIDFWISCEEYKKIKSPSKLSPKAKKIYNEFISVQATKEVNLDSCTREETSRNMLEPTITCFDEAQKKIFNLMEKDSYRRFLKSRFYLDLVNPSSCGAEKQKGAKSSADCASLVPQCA
A number is an active result; n = inactive; x = no result given; ! = not confirmed by another sample. In the library only some 3.5% were active in any assay of this set; here they are far more common.

SMILES	RGS4 pot	MrgX1 antag	MrgX1 ag	MrgX1 PAM	RGS4 block
Cc1cc(O)c2c(C)c(CC(=O)N3C[C@H]4C[C@@H](C3)c3cccc(=O)n3C4)c(=O)oc2c1	n	-5.22	n	n	n
CN1C2CCC1CC(=NO)C2	n	-5.28	n	n	n
O=C1NC(=O)C2(Cc3cc([N+](=O)[O-])ccc3N3CCN(C(=O)c4ccccc4)CC32)C(=O)N1 (stereo unspecified)	n	n	n	n	n
Cc1ccc(-c2cc(-c3ccccc3)cc(-c3ccccc3)[n+]2-c2ccccc2)cc1	-7.57	n	31	n	n
CCCCn1c(O)c(/C=N/NC(=O)c2ccncc2)c(=O)[nH]c1=O	n	n	n	n	n
CC1CCCC(C)N1/N=C/c1c[nH]c2ccc(Br)cc12 (stereo unspecified)	n	n	n	12.1	n
Cc1ccccc1-n1c(O)c(/C=C2/C(c3ccccc3)=Nc3ccccc32)c(=O)[nH]c1=O	n	n	n	n	n
C=CCN1C(=O)/C(=C/c2cc(C)n(-c3ccccn3)c2C)C(=O)NC1=S	n	-5.17	n	n	n
O=[N+]([O-])c1ccc(N2CCCC2)c2ccncc12	n	-5.1	n	n	n
O=C(NC1CONC1=O)OCC(Cl)(Cl)Cl (stereo unspecified)	n	n	n	n	n
COc1ccc(CCNCc2sccc2C)cc1	n	n	n	n	n
COC(=O)C1C2c3ccccc3OC1(C)N=c1s/c(=C/c3cn(C)nc3C)c(=O)n12 (stereo unspecified)	n	n	n	7.11	n
CC(C)OCCCNC(=O)c1c(N)n(CC2CCCO2)c2nc3ccccc3nc12 (stereo unspecified)	-7.21	n	n	n	n
O=C(COc1ccccc1)N1CCN(CC2CC=CCC2)CC1 (stereo unspecified)	n	n	n	n	n
O=[N+]([O-])c1ccc(N2CCCCCC2)c2ncccc12	n	n	n	n	n
Clc1ccc(NC2=NCCCS2)cc1Cl	n	n	n	n	n
O=c1[nH]c(=S)n(-c2ccccc2F)c(O)c1C=NCCN1CCNCC1	n	n	n	n	n
O=[N+]([O-])c1ccccc1-c1cc(-c2ccccc2)cc(-c2ccccc2)[n+]1Cc1ccccc1Cl	-10.2	-7.01	n	n	n
Fc1ccc(C(OCCN2CCCC2)c2ccc(Br)cc2)cc1 (stereo unspecified)	-9.77	n	n	n	n
O=C1NC(=O)C(=Cc2ccc(Oc3ccc([N+](=O)[O-])cc3)cc2)C(=O)N1	n	n	n	7	n
CSc1nnc(OC(=O)N(C)C)n1-c1ccc(Cl)cc1	n	n	n	n	n
COc1ccc2c(c1)[C@@]13CCC=C[C@H]1[C@@H](C2)NCC3	x	n	n	n	x
Cn1cccc1/C=C1\C(=O)NC(=O)N(Cc2ccccc2)C1=O	n	n	n	n	n
C=C(C)[C@@H]1C2C(=O)O[C@H]1[C@H]1OC(=O)[C@@]34OC3C[C@]2(O)[C@@]14C (stereo partly specified)	x	-6.38	n	n	x
O=C(c1ccc(Cl)cc1)C1CCCN(Cc2cccc3ncccc23)C1 (stereo unspecified)	n	n	n	n	n
SMILES	RGS4 pot	MrgX1 antag	MrgX1 ag	MrgX1 PAM	RGS4 block
O=c1[nH]c(=O)n(CC2CCCO2)c(O)c1/C=C1\C=Nc2ccccc21 (stereo unspecified)	n	n	34.1	n	n
O=C(Nc1ccccc1)OC1CN=C(N[N+](=O)[O-])NC1 (stereo unspecified)	n	-5.69	n	n	n
CCOC(=O)c1ccc(-[n+]2c(-c3ccccc3)cc(-c3ccccc3)cc2-c2ccccc2)cc1	n	n	27.7	n	n
Oc1ccc(-[n+]2c(-c3ccccc3)cc(-c3ccccc3)cc2-c2ccccc2)cc1	-7.2	-7.9	n	12	n
Clc1ccc(C(c2ccccc2)c2ncc[nH]2)cc1 (stereo unspecified)	n	n	n	n	n
CC1=Nc2ccccc2/C1=C/c1c(O)n(C)c(=O)[nH]c1=O	n	n	n	8.06	n
N#CC1=C(N)Oc2c(c(=O)oc3ccccc23)C1c1ccc(OC(=O)N2CCOCC2)cc1 (stereo unspecified)	n	n	n	n	n
C=C(C=O)CC1CC(O)[C@]2(C)OC3CC4OC5C[C@]6(C)O[C@]7(C)CCC8OC9C[C@]%10(C)OC%11C(C)=CC(=O)OC%11CC%10OC9C[C@@H](C)C8OC7CC6O[C@]5(C)CC5OC5C4OC3CC2O1 (stereo partly specified)	n	-5.41	n	n	n
CC[N+](CC)(CC)CCCOC(=O)C(O)(c1ccccc1)C1CCCCC1 (stereo unspecified)	-8.21	n	n	n	n
CCOC(=O)C1(CCCc2ccccc2)CCN(C2CCCC2)CC1	-7	n	n	n	n
COC(=O)C1=C(N)Oc2c(c(=O)oc3ccccc23)[C@]12C(=O)N(C)c1ccccc12	n	n	n	8.62	n
O=C(C[N+]12CCC(CC1)C(C(O)(c1ccccc1)c1ccccc1)C2)c1ccc(Br)cc1 (stereo unspecified)	-10	n	n	n	n
C[N+]1(C)[C@@H]2CC[C@H]1CC(OC(=O)C(CO)c1ccccc1)C2 (stereo partly specified)	n	n	n	n	n
CCN(CC)c1ccc(N=Cc2c(O)n(Cc3ccccc3)c(=O)[nH]c2=O)cc1	-7.3!	n	n	n	n
O=[N+]([O-])c1ccc(-[n+]2c(-c3ccccc3)cc(-c3ccccc3)cc2-c2ccccc2)cc1	n	n	n	8.4	n
C=CCc1ccc(OC)cc1	x	n	n	n	x
O=c1[nH]c(=O)n(C2CCCCC2)c(O)c1/C=C/C=Nc1ccccc1	n	-5	n	n	n
C[n+]1c(-c2ccccc2)cc(-c2ccc(Cl)cc2)cc1-c1ccccc1	n	n	n	n	n
CCc1ccccc1NC(=O)CNC1CCCCC1	n	n	n	n	n
COc1cc(C)cc2oc(=O)c(CC(=O)N3C[C@H]4C[C@@H](C3)c3cccc(=O)n3C4)c(C)c12	n	n	n	n	n
O=C(Nc1cccc2ccccc12)c1nn(C23CC4CC(CC(C4)C2)C3)cc1Br	n	n	n	n	n
CCCCCn1c(=O)c(C(=O)Nc2ccccc2)c(O)c2ccccc21	n	n	n	n	n
CN(C)CC#CCC(O)(c1ccccc1)C1CCCC1 (stereo unspecified)	n	n	n	n	n
Cc1ccc(-c2cc(-c3ccc(C)cc3)[n+](C)o2)cc1	n	n	n	n	n
CCOP(=O)(OCC)c1cc(CC)ccc1O	n	n	n	n	n
O=C1NC(=O)N(c2ccccc2)C(=O)/C1=C\c1ccc([N+](=O)[O-])s1	n	n	n	n	n
